Measured values reported in ChEMBL document CHEMBL1143730, “Probing the bioactive constituents from chemotypes of the sponge Psammocinia aff. bulbosa” (J Nat Prod, 2007).
Values after ≈ are worked out from the molar mass of the structure shown.

Legend:
[1] = system: HCT-116; assay: Antitumor activity in human HCT116 tumor-bearing SCID mouse at 62 ug/kg bolus injection after 23 days relative to control; format: functional
In short: (§1)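 SCID mice (>17 g, weights within 5 g) implanted subcutaneously with 10⁶ tissue-culture-derived HCT-116 cells, 5 per group. Starting 1 day after inoculation, a single intravenous tail-vein bolus (drug at […], 0.25 mL) was given in DMSO diluted 1:1 with Cremophor–propylene glycol (40:60), then ≥20-fold in saline. Tumor weight followed daily. Minimum %T/C reported. Sacrifice at day 30.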

[2] = Growth inhibition of H125 cells; format: functional, cell-based; conditions: Homo sapiens, NCI-H125
In short: (§2)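 Cells seeded at 5×10^4 per T25 flask in RPMI 1640 with 15% BCS, pen/strep and glutamine. After 3 days (log phase, 5×10^5 cells/flask), compound was added at 10 to 10^-5 μg/mL. After 3 more days, cells were trypsinized and viable and dead cells counted by 0.08% trypan blue exclusion. IC50 determined.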

[3] = system: HCT-116; assay: Survivability of human HCT116 cells assessed as cell kill at >=3 ng/mL after 2 hrs; format: functional
[4] = system: L1210; assay: Growth inhibition of L1210 cells; format: functional, cell-based; conditions: Mus musculus; in short: as §2
[5] = system: HT-29; assay: Growth inhibition of HT29 cells; format: functional, cell-based; conditions: Homo sapiens; in short: as §2
[6] = system: HCT-116; assay: Survivability of human HCT116 cells assessed as cell kill at >=120 pg/mL after 168 hrs; format: functional
[7] = system: HCT-116; assay: Antitumor activity in human HCT116 tumor-bearing SCID mouse at 31 ug/kg bolus injection after 23 days relative to control; format: functional; in short: as §1
[8] = system: HCT-116; assay: Survivability of human HCT116 cells assessed as cell kill at >= 2 ng/mL after 24 hrs; format: functional
[9] = system: MDA-MB-231; assay: Growth inhibition of MDA-MB-231 cells; format: functional, cell-based; conditions: Homo sapiens; in short: as §2
[10] = system: Mus musculus; assay: Toxicity in SCID mouse at 125 ug/kg bolus injection; format: organism-based; conditions: in vivo, 0.125 mg/kg
In short: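 HCT-116 tumor-bearing SCID mice (>17 g, 5 per group). Single intravenous tail-vein bolus of 125 μg/kg (drug at […], 0.25 mL) started 1 day after subcutaneous inoculation of 10⁶ cells. Vehicle was DMSO diluted 1:1 with Cremophor–propylene glycol (40:60), then ≥20-fold in saline. Mice were monitored until sacrifice at day 30.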

C=C(C)C[C@H](OC)[C@H](O)C(=O)N[C@@H](OC)C1C[C@@H](O)C(C)(C)[C@@H](C[C@H](O)[C@@H](C)[C@@H]2Cc3c(C)c(O)cc(O)c3C(=O)O2)O1 (stereo not given in full) [IRCINIASTATIN]
Activity [1]: 75% | IC50 [2]: 0.12 ng/mL (≈ 0.197 nM) | Survival [3]: 90% | IC50 [4]: 0.18 ng/mL (≈ 0.295 nM) | IC50 [5]: 5 ng/mL (≈ 8.2 nM) | Survival [6]: 90% | Activity [7]: 86% | Survival [8]: 90% | IC50 [9]: 0.2 ng/mL (≈ 0.328 nM) | Activity [10]: Toxic
